Published values pooled from the literature.
Target: Sigma intracellular receptor 2 (Tmem97, Rattus norvegicus, UniProt Q5U3Y7)
Effect on: ligand displacement
Method: radioligand
One construct used (Q5U3Y7 1-176): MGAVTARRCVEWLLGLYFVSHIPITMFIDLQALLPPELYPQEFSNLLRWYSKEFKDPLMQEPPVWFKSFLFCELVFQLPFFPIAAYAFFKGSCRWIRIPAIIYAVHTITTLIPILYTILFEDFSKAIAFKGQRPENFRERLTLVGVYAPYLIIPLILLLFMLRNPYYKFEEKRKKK

For COc1ccc2ccn(CCCCN3Cc4cc(OC)c(OC)cc4C3)c2c1, the Ki was 9.46 nM (cell membranes).
With COc1cc2c(cc1OC)C(=O)N(CCCCN1C(=O)/C(=N\NC(=S)N(C)C)c3ccccc31)CC2 the Ki was over 10000 nM (cell membranes).
O=C(NCCN1CCCCC1)c1ccc(O)c(Br)c1 gave a Ki of over 10000 nM (cell membranes).
For COc1ccc2c(ccn2CCCCN2CCc3cc(OC)c(OC)cc3C2)c1, the Ki was 4.4 nM (cell membranes).
O=C(NCCN1CCCCC1)c1cc(Br)ccc1OCCCF gave a Ki of 92.9 nM (cell membranes).
For CN(C)C(=S)N/N=C1/C(=O)Nc2ccccc21, the Ki was over 10000 nM (cell membranes).
With COc1cc2c(cc1OC)CN(C(C)CCc1ccc(O)cc1)CC2 (stereo not shown) the Ki was 4.92 nM.
O=C(NCCN1CCCCC1)c1ccc(OCCCF)c(Br)c1 gave a Ki of 28.3 nM (cell membranes).
COc1cc2c(cc1OC)CN(CCCCn1ccc3c(OC)cccc31)CC2 gave a Ki of 7.73 nM (cell membranes).
COc1ccc(CCC(C)N2CCc3cc(OC)c(OC)cc3C2)cc1 (stereo not shown) has a Ki of 0.59 nM.
